This is an account of results in publication PMC9293343 (Chemmedchem, 2021).

In test [1] the target is T1, Neh1 (residues 445–523, Neh1‐ΔLZIP) domain of NRF2 (Homo sapiens, UniProt Q16236).
T1 sequence (Q16236 445-523): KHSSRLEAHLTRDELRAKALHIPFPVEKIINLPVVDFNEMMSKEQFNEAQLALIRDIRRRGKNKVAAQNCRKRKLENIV
In words: 1H-15N HSQC small-molecule titration. It counts as binding. In a few lines:
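15N-labelled human NRF2 residues 445–523 were expressed in E. coli BL21(DE3) with TEV-cleaved MBP/His tags and used at 50 μM in 50 mM sodium phosphate pH 6.5, 150 mM NaCl, 1 mM DTT. Test compound (50 mM DMSO-d6 stock) was titrated to final 0.250, 0.750, 1.5 and 2.0 mM, with 1H-15N HSQC at each step. Combined 1HN/15N CSPs were fitted per residue by nonlinear least squares for KD.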

Test [2] addresses T2, Neh1‐ΔLZIP (Homo sapiens, UniProt Q16236).
T2 sequence (Q16236 445-523): T1 sequence (Q16236 445-523)
Format: binding. To be noted: 0.750 mM compound 2, ARE DNA 0.10, 0.20, 0.30 mM, 50 μM protein.

The term Kd denotes the constant that tells how readily two partners part at equilibrium. Read a high Kd as a looser complex. Consider `O=C(O)COc1ccc(-c2ccccc2)cc1Br` [Compound 2, 2‐((3‐bromo‐[1,1’‐biphenyl]‐4‐yl)oxy)acetic acid], for which, in test [1] (KD, from CSP values using equation (1), average over R499, D500, R503), the equilibrium dissociation constant (Kd) came to 1.7 ± 0.1 mM. The “chemical shift change of side chain amide nitrogen Nδ2 of N482, measured value” in test [1] (at approximately 50–60 % protein fraction bound) is given as 0.64 ppm. In test [1] (upon addition of compound 2), the “CSP, backbone amide of N482” value is given as 0.04 ppm. In addition, the “replacement of compound by ARE DNA (competition)” value in test [2] was “final spectrum which is very close to the spectrum of Neh1‐ΔLZIP bound to ARE”.
